Results published in ChEMBL document CHEMBL3804819, “2-(Quinolin-4-yloxy)acetamides Are Active against Drug-Susceptible and Drug-Resistant Mycobacterium tuberculosis Strains” (ACS Med Chem Lett, 2016).
Converted amounts (≈) assume the structure as drawn. The source made the active and inactive calls. The calls are words filed in the database; no cut-off is given here.

Legend:
Escherichia coli = experiment: Antibacterial activity against Escherichia coli ATCC 25922 at 20 uM; format: functional, organism-based
[1] = test system: Mycobacterium tuberculosis; experiment: Antibacterial activity against Mycobacterium tuberculosis H37Rv infected in mouse RAW 264.7 cells assessed reduction in bacterial count per well at 5 uM after 3 days (reference value: 2.5 +/- 0.15 log10CFU); format: functional
Acinetobacter baumannii = experiment: Antibacterial activity against Acinetobacter baumannii ATCC BAA 747 at 20 uM; format: functional, organism-based
Staphylococcus aureus = experiment: Antibacterial activity against Staphylococcus aureus ATCC 25923 at 20 uM; format: functional, organism-based
Pseudomonas aeruginosa = experiment: Antibacterial activity against Pseudomonas aeruginosa ATCC 27853 at 20 uM; format: functional, organism-based
RAW264.7 = experiment: Cytotoxicity against mouse RAW264.7 cells assessed as decrease in cell viability at 5 uM after 72 hrs by MTT assay; format: cell-based; conditions: raw264.7, 72 h
Vero = experiment: Cytotoxicity against African green monkey Vero cells assessed as reduction in cell viability at 20 uM after 72 hrs by MTT assay; format: cell-based; conditions: chlorocebus sabaeus
[2] = test system: Mycobacterium tuberculosis; experiment: Antibacterial activity against Mycobacterium tuberculosis H37Rv assessed as reduction in bacterial growth after 7 days by resazurin assay; format: functional; conditions: for MIC: 168 h
HaCaT = experiment: Cytotoxicity against human HaCaT cells assessed as reduction in cell viability at 20 uM after 72 hrs by MTT assay; format: cell-based
Danio rerio [3] = organism: Danio rerio; experiment: Toxicity in zebrafish embryo assessed as reduction in embryo viability at 20 uM measured at 72 hrs post fertilization; format: organism-based; conditions: in vivo
Method in brief: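 Zebrafish embryos exposed to 20 μM for 72 h; embryo survival scored.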

[4] = Selectivity index, ratio of cytotoxic activity for African green monkey Vero cells to MIC for Mycobacterium tuberculosis H37Rv; format: toxicity, cell-based; conditions: read-out: Selectivity Index
[5] = Selectivity index, ratio of cytotoxic activity for human HaCaT cells to MIC for Mycobacterium tuberculosis H37Rv; format: toxicity, cell-based; conditions: read-out: Selectivity Index
[6] = Inhibition CYP450 in human liver microsomes by HPLC/MS/MS analysis in presence of NADPH; format: ADME
Danio rerio [7] = organism: Danio rerio; experiment: Toxicity in zebrafish embryo assessed as reduction in heart rate at 5 uM measured at 72 hrs post fertilization by stereo microscopic analysis; format: organism-based; conditions: in vivo
Danio rerio [8] = organism: Danio rerio; experiment: Toxicity in zebrafish embryo assessed as reduction in heart rate at 1 uM measured at 72 hrs post fertilization by stereo microscopic analysis; format: organism-based; conditions: in vivo
[9] = test system: Mycobacterium tuberculosis; experiment: Potency index, ratio of isoniazid MIC to compound MIC for Mycobacterium tuberculosis H37Rv; format: functional
[10] = Thermodynamic solubility of the compound at pH 7.4 after 24 hrs by HPLC analysis; format: physicochemical; conditions: buffer, read-out: Therm_solubility
Liver = experiment: Metabolic stability in human liver S9 fraction at 2 uM measured up to 30 mins by HPLC/MS/MS analysis; format: ADME, subcellular; conditions: s9, 0.5 h
Danio rerio [11] = organism: Danio rerio; experiment: Toxicity in zebrafish embryo assessed as reduction in heart rate at 20 uM measured at 72 hrs post fertilization by stereo microscopic analysis; format: organism-based; conditions: in vivo
[12] = Selectivity index, ratio of cardiac toxicity for zebrafish embryo to MIC for Mycobacterium tuberculosis H37Rv; conditions: read-out: Selectivity Index
[13] = Thermodynamic solubility of the compound at pH 1.5 after 24 hrs by HPLC analysis; format: physicochemical; conditions: buffer, read-out: Therm_solubility
[14] = test system: Mycobacterium tuberculosis; experiment: Antibacterial activity against Mycobacterium tuberculosis H37Rv ATCC 25618 assessed as reduction in bacterial growth after 6 days by resazurin assay; format: functional; conditions: H37Rv ATCC 25618, 144 h

COc1ccc2nc(C)cc(OCC(=O)Nc3ccccc3C)c2c1
Activity (Escherichia coli): inactive | Activity [1]: 2.09 log10CFU | Activity (Acinetobacter baumannii): inactive | Activity (Staphylococcus aureus): inactive | Activity (Pseudomonas aeruginosa): inactive | Activity (RAW264.7): Non-toxic | Activity (Vero): Non-toxic | MIC [2]: 0.46 µM (≈ 0.155 µg/mL) | Activity (HaCaT): Non-toxic

CCc1cccc(C)c1NC(=O)COc1cc(C)nc2ccc(OC)cc12
MIC [2]: > 27 µM

COc1ccc2nc(C)cc(OCC(=O)Nc3ccccc3Cl)c2c1
Activity (Escherichia coli): inactive | Activity [1]: 1.75 log10CFU | Activity (Acinetobacter baumannii): inactive | Activity (Staphylococcus aureus): inactive | Activity (Pseudomonas aeruginosa): inactive | Activity (RAW264.7): Non-toxic | Activity (Vero): Non-toxic | MIC [2]: 0.44 µM (≈ 0.157 µg/mL) | Activity (HaCaT): Non-toxic

COc1ccc2nc(C)cc(OCC(=O)Nc3ccc(N)cc3)c2c1
MIC [2]: 7.39 µM (≈ 2.49 µg/mL)

CO[C@H]1/C=C/O[C@@]2(C)Oc3c(C)c(O)c4c(O)c(c(/C=N/N5CCN(C)CC5)c(O)c4c3C2=O)NC(=O)/C(C)=C\C=C\[C@H](C)[C@H](O)[C@@H](C)[C@@H](O)[C@@H](C)[C@H](OC(C)=O)[C@@H]1C [RIFAMPIN]
Activity [1]: 1.58 log10CFU

COc1ccc(NC(=O)COc2cc(C)nc3ccc(OC)cc23)cc1
Activity (Escherichia coli): inactive | Activity (Acinetobacter baumannii): inactive | Activity (Staphylococcus aureus): inactive | Activity (Pseudomonas aeruginosa): inactive | Activity (Vero): Non-toxic | MIC [2]: 0.44 µM (≈ 0.155 µg/mL) | Activity (HaCaT): Non-toxic

COc1ccc2nc(C)cc(OCC(=O)Nc3ccccc3[N+](=O)[O-])c2c1
MIC [2]: 6.79 µM (≈ 2.49 µg/mL)

COc1ccc2nc(C)cc(OCC(=O)Nc3ccc(C(F)(F)F)cc3)c2c1
Activity (Escherichia coli): inactive | Activity [1]: 1.89 log10CFU | Activity (Acinetobacter baumannii): inactive | Activity (Staphylococcus aureus): inactive | Activity (Pseudomonas aeruginosa): inactive | Activity (RAW264.7): Non-toxic | Activity (Vero): Non-toxic | MIC [2]: 0.8 µM (≈ 0.312 µg/mL) | Activity (HaCaT): Non-toxic

COc1ccc2nc(C)cc(OCC(=O)Nc3ccc4ccccc4c3)c2c1
Activity (Danio rerio [3]): Toxic | Selectivity ratio [4]: > 100 | Selectivity ratio [5]: > 100 | IC50 [6]: < 10 µM | Activity (Escherichia coli): inactive | Activity [1]: 1.93 log10CFU | Activity (Acinetobacter baumannii): inactive | Activity (Danio rerio [7]): Non-toxic | Activity (Danio rerio [8]): Non-toxic | Ratio [9]: 30 | Activity (Staphylococcus aureus): inactive | Activity (Pseudomonas aeruginosa): inactive | solubility thermodynamic at 24 h [10]: < 4.4 µM | Activity (RAW264.7): Non-toxic | Stability (Liver): Unstable | Activity (Danio rerio [11]): Toxic | Selectivity ratio [12]: > 100 | Activity (Vero): Toxic | MIC [2]: 0.05 µM (≈ 0.0186 µg/mL) | Activity (HaCaT): Toxic | solubility thermodynamic at 24 h [13]: 30 µM (≈ 11.2 µg/mL)

COc1ccc2nc(C)cc(OCC(=O)Nc3ccccc3OC)c2c1
Activity (Escherichia coli): inactive | Activity [1]: 1.61 log10CFU | Activity (Acinetobacter baumannii): inactive | MIC [14]: 0.7 µM (≈ 0.247 µg/mL) | Activity (Staphylococcus aureus): inactive | Activity (Pseudomonas aeruginosa): inactive | Activity (RAW264.7): Non-toxic | Activity (Vero): Non-toxic | MIC [2]: 0.44 µM (≈ 0.155 µg/mL) | Activity (HaCaT): Non-toxic

COc1ccc2nc(C)cc(OCC(=O)Nc3cccc(Cl)c3)c2c1
Activity (Escherichia coli): inactive | Activity [1]: 2.12 log10CFU | Activity (Acinetobacter baumannii): inactive | Activity (Staphylococcus aureus): inactive | Activity (Pseudomonas aeruginosa): inactive | Activity (RAW264.7): Non-toxic | Activity (Vero): Non-toxic | MIC [2]: 0.44 µM (≈ 0.157 µg/mL) | Activity (HaCaT): Non-toxic

COc1ccc2c(c1)c(=O)ccn2CC(=O)Nc1ccccc1OC
MIC [2]: > 31 µM

COc1ccc2nc(C)cc(OCC(=O)NCc3ccccc3)c2c1
Activity (Escherichia coli): inactive | Activity [1]: 1.71 log10CFU | Activity (Acinetobacter baumannii): inactive | Activity (Staphylococcus aureus): inactive | Activity (Pseudomonas aeruginosa): inactive | Activity (RAW264.7): Non-toxic | Activity (Vero): Non-toxic | MIC [2]: 1.85 µM (≈ 0.622 µg/mL) | Activity (HaCaT): Non-toxic

COc1cccc(NC(=O)COc2cc(C)nc3ccc(OC)cc23)c1
Activity (Escherichia coli): inactive | Activity (Acinetobacter baumannii): inactive | Activity (Staphylococcus aureus): inactive | Activity (Pseudomonas aeruginosa): inactive | Activity (Vero): Non-toxic | MIC [2]: 0.88 µM (≈ 0.31 µg/mL) | Activity (HaCaT): Non-toxic

COc1ccc2nc(C)cc(OCC(=O)Nc3ccc4c(c3)OCO4)c2c1
Activity (Escherichia coli): inactive | Activity [1]: 1.77 log10CFU | Activity (Acinetobacter baumannii): inactive | Activity (Staphylococcus aureus): inactive | Activity (Pseudomonas aeruginosa): inactive | Activity (RAW264.7): Non-toxic | Activity (Vero): Non-toxic | MIC [2]: 0.42 µM (≈ 0.154 µg/mL) | Activity (HaCaT): Non-toxic

COc1ccc2nc(C)cc(OCC(=O)Nc3cccc(C(F)(F)F)c3)c2c1
MIC [2]: 6.39 µM (≈ 2.49 µg/mL)

COc1ccc2nc(C)cc(OCC(=O)Nc3ccc(Cl)cc3)c2c1
Activity (Escherichia coli): inactive | Activity [1]: 1.73 log10CFU | Activity (Acinetobacter baumannii): inactive | Activity (Staphylococcus aureus): inactive | Activity (Pseudomonas aeruginosa): inactive | Activity (RAW264.7): Non-toxic | Activity (Vero): Non-toxic | MIC [2]: 0.44 µM (≈ 0.157 µg/mL) | Activity (HaCaT): Non-toxic

NNC(=O)c1ccncc1 [ISONIAZID]
MIC [2]: 1.46 µM (≈ 0.2 µg/mL)

COc1ccc2nc(C)cc(OCC(=O)Nc3cccc4ccccc34)c2c1
MIC [2]: 0.21 µM (≈ 0.0782 µg/mL)

COc1ccc2nc(C)cc(O)c2c1
Activity [2]: inactive

COc1ccc2nc(C)cc(OCC(=O)Nc3ccccc3)c2c1
Activity (Escherichia coli): inactive | Activity (Acinetobacter baumannii): inactive | Activity (Staphylococcus aureus): inactive | Activity (Pseudomonas aeruginosa): inactive | Activity (Vero): Non-toxic | MIC [2]: 0.48 µM (≈ 0.155 µg/mL) | Activity (HaCaT): Non-toxic

COc1ccc(NC(=O)COc2cc(C)nc3ccc(OC)cc23)c(OC)c1
IC50 [6]: < 10 µM | Activity (Escherichia coli): inactive | Activity [1]: 1.61 log10CFU | Activity (Acinetobacter baumannii): inactive | Activity (Danio rerio [7]): Non-toxic | Activity (Danio rerio [8]): Non-toxic | Activity (Staphylococcus aureus): inactive | Activity (Pseudomonas aeruginosa): inactive | solubility thermodynamic at 24 h [10]: < 4.4 µM | Activity (RAW264.7): Non-toxic | Stability (Liver): Stable | Activity (Danio rerio [11]): Toxic | Activity (Vero): Non-toxic | MIC [2]: 0.15 µM (≈ 0.0574 µg/mL) | Activity (HaCaT): Non-toxic | solubility thermodynamic at 24 h [13]: 30 µM (≈ 11.5 µg/mL)

COc1ccc2nc(C)cc(OCC(=O)Nc3ccc([N+](=O)[O-])cc3)c2c1
MIC [2]: 6.79 µM (≈ 2.49 µg/mL)

COc1ccccc1NC(=O)COc1cc(C)nc2ccccc12
MIC [2]: > 29 µM

COc1ccc2nc(C)cc(OCC(=O)Nc3ccc(Br)cc3)c2c1
IC50 [6]: < 10 µM | Activity (Escherichia coli): inactive | Activity [1]: 1.87 log10CFU | Activity (Acinetobacter baumannii): inactive | Activity (Danio rerio [7]): Non-toxic | Activity (Danio rerio [8]): Non-toxic | Activity (Staphylococcus aureus): inactive | Activity (Pseudomonas aeruginosa): inactive | solubility thermodynamic at 24 h [10]: < 4.4 µM | Activity (RAW264.7): Non-toxic | Stability (Liver): Stable | Activity (Danio rerio [11]): Toxic | Activity (Vero): Non-toxic | MIC [2]: 0.1 µM (≈ 0.0401 µg/mL) | Activity (HaCaT): Non-toxic | solubility thermodynamic at 24 h [13]: 30 µM (≈ 12 µg/mL)
